Assays:
[1] = Toxicity in BALB/c mouse assessed as muscle spasm at 50 to 100 mg/kg, ig administered for 14 days; type: organism-based; conditions: in vivo, po, 336 h, dose 50-100 mg/kg, time 14 day
Outline: (§1)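 BALB/c mice, 10 per group, gavaged daily for 14 days at 50 or 100 mg/kg; blank control group included. Hair, behaviour and neurological signs (fremitus, convulsion, spasm, gait disturbance) were observed. At day 14, mice were weighed and given routine blood tests and serum biochemistry (ALT, AST, urea, creatinine; n = 10). Liver and kidney were examined on paraffin-embedded histology sections.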

[2] = Toxicity in BALB/c mouse assessed as convulsion at 50 to 100 mg/kg, ig administered for 14 days; type: organism-based; conditions: in vivo, po, 336 h, dose 50-100 mg/kg, time 14 day; outline: as §1
[3] = Toxicity in BALB/c mouse assessed as effect on body weight at 50 to 100 mg/kg, ig administered for 14 days; type: organism-based; conditions: in vivo, po, 336 h, dose 50-100 mg/kg, time 14 day; outline: as §1
[4] = Toxicity in BALB/c mouse assessed as effect on hair at 50 to 100 mg/kg, ig administered for 14 days; type: organism-based; conditions: in vivo, po, 336 h, dose 50-100 mg/kg, time 14 day; outline: as §1
[5] = Oral bioavailability in Sprague-Dawley rat at 10 mg/kg by LC-MS/MS analysis; type: ADME, organism-based; conditions: in vivo
Outline: (§2)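 SD rats dosed iv or intragastrically. Plasma (50 µL) was mixed with diclofenac internal standard (50 ng/mL, 300 µL), vortexed, centrifuged at 4 °C, and the supernatant analysed by LC/MS/MS against spiked standard and QC curves. Noncompartmental parameters calculated; mean ± SD, n = 3 (bioavailability excepted).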

[6] = AUC (0 to infinity) in Sprague-Dawley rat at 10 mg/kg, po by LC-MS/MS analysis; type: ADME, organism-based; design: route oral, time infinity, dose 10 mg/kg; conditions: in vivo
Outline: (§3)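 The acid metabolite of the parent ester was dosed directly to Sprague-Dawley rats, iv or intragastrically (n=3). Plasma (50 µL) was spiked with 5 µL DMSO, extracted with 300 µL acetonitrile containing 50 ng/mL diclofenac internal standard, then vortexed and centrifuged at 4 °C. Supernatant was quantified by LC/MS/MS against plasma calibration standards and QCs. AUC came from noncompartmental analysis.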

[7] = AUC (0 to t) in Sprague-Dawley rat at 10 mg/kg, po by LC-MS/MS analysis; type: ADME, organism-based; design: dose 10 mg/kg; conditions: in vivo
[8] = Tmax in Sprague-Dawley rat at 10 mg/kg, po by LC-MS/MS analysis; type: ADME, organism-based; conditions: in vivo; outline: as §2
[9] = MRT in Sprague-Dawley rat at 2 mg/kg, iv by LC-MS/MS analysis; type: ADME, organism-based; conditions: in vivo; outline: as §2
[10] = AUC (0 to t) in Sprague-Dawley rat at 2 mg/kg, iv by LC-MS/MS analysis; type: ADME, organism-based; design: dose 2 mg/kg; conditions: in vivo; outline: as §3
[11] = AUC (0 to infinity) in Sprague-Dawley rat at 2 mg/kg, iv by LC-MS/MS analysis; type: ADME, organism-based; design: route intravenous, time infinity, dose 2 mg/kg; conditions: in vivo; outline: as §3
[12] = Initial concentration in Sprague-Dawley rat at 2 mg/kg, iv by LC-MS/MS analysis; type: ADME, organism-based; conditions: in vivo; outline: as §2
[13] = Half life in Sprague-Dawley rat at 2 mg/kg, iv by LC-MS/MS analysis; type: ADME, organism-based; conditions: in vivo; outline: as §2
Cytochrome P450 3A4 = Cytochrome P450 3A4 (Homo sapiens, UniProt P08684); test: Inhibition of CYP3A4 in human liver microsomes using midazolam as substrate incubated for 5 mins followed by NADPH addition and measured after 20 mins by LC-MS/MS analysis; type: ADME
Cytochrome P450 3A4, sequence (P08684 whole entry, canonical isoform): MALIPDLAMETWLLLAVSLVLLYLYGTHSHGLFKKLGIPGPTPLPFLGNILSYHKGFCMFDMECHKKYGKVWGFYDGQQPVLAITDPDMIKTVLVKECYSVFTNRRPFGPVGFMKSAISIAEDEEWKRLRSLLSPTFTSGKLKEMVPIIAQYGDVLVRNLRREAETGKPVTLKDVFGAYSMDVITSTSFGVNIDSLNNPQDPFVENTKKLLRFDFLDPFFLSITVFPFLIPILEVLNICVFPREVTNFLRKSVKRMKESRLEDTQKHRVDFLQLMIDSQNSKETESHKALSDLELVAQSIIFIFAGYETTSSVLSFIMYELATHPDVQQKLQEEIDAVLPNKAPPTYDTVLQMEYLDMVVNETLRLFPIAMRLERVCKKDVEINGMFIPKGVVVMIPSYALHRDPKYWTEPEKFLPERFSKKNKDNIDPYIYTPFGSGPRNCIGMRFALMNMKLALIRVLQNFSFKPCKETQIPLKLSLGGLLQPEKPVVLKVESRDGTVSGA
Outline: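 Human liver microsomes at 0.2 mg/mL mixed with probe substrates, preincubated 5 min at 37 °C. Reaction started with NADPH and run 20 min at 37 °C in a shaking bath. Quenched, held at -20 °C for 1 h, centrifuged, and the supernatant analysed by LC/MS/MS. Assay validated with specific inhibitors for each isoform.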

[14] = Toxicity in BALB/c mouse assessed as inflammatory infiltration in liver at 50 to 100 mg/kg, ig administered for 14 days; type: organism-based; conditions: in vivo, po, 336 h, dose 50-100 mg/kg, time 14 day; outline: as §1
[15] = Renal toxicity in BALB/c mouse assessed as effect on serum urea level at 50 to 100 mg/kg, ig administered for 14 days; type: organism-based; conditions: in vivo, po, 336 h, dose 50-100 mg/kg, time 14 day; outline: as §1

For `COc1ccc2cc(C(=O)NCCN(C)C)oc2c1.CS(=O)(=O)O`, the Activity [1] was “Non-Toxic”, the Activity [2] was “Non-Toxic” and the Activity [3] was “Non-Toxic”. For the same compound, the Activity [4] was “Non-Toxic”, the bioavailability [5] was 83.1% and the AUC(0-inf) [6] was 286 ng·h/mL. The AUC(0-t) [7] was 278 ng·h/mL, the Tmax [8] was 0.5 h and the MRT [9] was 2.85 h. For the same compound, the AUC(0-t) [10] was 59.5 ng·h/mL, the AUC(0-inf) [11] was 69 ng·h/mL and the C0 [12] was 17.2 ng/mL. The half-life [13] was 2.52 h, the IC50 (Cytochrome P450 3A4) was over 10 µM and the Activity [14] was “Toxic”. The Activity [15] was “Non-Toxic”.

— ChEMBL document CHEMBL4765342, “Substituted benzothiophene and benzofuran derivatives as a novel class of bone morphogenetic Protein-2 upregulators: Synthesis, anti-osteoporosis efficacies in ovariectomized rats and a zebrafish model, and ADME properties” (Eur J Med Chem, 2020)
